Calls of active or inactive are those of the source. The calls are words filed in the database; no cut-off is given here.
Assays:
[1] = target: T1, Neutrophil elastase (Homo sapiens) (UniProt P08246); experiment: Inhibition of human neutrophil elastase
T1 sequence (whole entry): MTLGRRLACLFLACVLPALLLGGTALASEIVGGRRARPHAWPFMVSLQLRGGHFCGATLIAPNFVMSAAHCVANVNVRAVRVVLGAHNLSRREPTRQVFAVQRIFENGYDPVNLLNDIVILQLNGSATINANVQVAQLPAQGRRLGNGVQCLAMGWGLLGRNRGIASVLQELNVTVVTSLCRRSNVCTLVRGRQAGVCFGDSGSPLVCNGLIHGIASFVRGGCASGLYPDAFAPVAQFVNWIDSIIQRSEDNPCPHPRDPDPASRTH
Summary of the method: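 Human elastase (final 70 nM; added from a stock in 0.05 mM sodium acetate/0.5 M NaCl pH 5.50) in 0.1 M HEPES/0.5 M NaCl pH 7.25 at 25 °C. Substrate was methoxysuccinyl-Ala-Ala-Pro-Val p-nitroaniline, with single inhibitor level from DMSO. […] read for 2 min against a DMSO-only hydrolysis control. % inhibition = (1 − v/vo)×100, mean of duplicate or triplicate runs.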

[2] = target: T2, Myeloblastin (Homo sapiens) (UniProt P24158); experiment: Inhibition of human neutrophil proteinase 3
T2 sequence (whole entry): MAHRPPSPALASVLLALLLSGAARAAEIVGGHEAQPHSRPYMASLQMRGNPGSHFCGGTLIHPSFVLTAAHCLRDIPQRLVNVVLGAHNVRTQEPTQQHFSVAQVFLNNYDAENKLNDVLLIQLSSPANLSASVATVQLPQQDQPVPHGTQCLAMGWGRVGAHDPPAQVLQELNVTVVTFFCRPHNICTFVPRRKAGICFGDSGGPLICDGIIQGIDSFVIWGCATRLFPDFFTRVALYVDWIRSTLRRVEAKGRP
Summary of the method: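 Human proteinase 3 (final 34.5 nM; added from a stock in 0.1 M phosphate pH 6.50) in 0.1 M HEPES/0.5 M NaCl pH 7.25 at 25 °C. Thiobenzyl ester substrate Boc-Ala-Ala-NVa-SBzl, with 5,5′-dithio-bis(2-nitrobenzoic acid) from DMSO and single inhibitor level from DMSO. Absorbance followed at […] for 2 min against an uninhibited hydrolysis control. % inhibition = (1 − v/vo)×100, duplicate or triplicate mean.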

Structure (SMILES) | inhibition [1] | inhibition [2]
CCN1CN(Cc2cccc(NC(=O)c3ccccc3)c2)S(=O)(=O)N1CC | inactive | inactive
CCN1CN(Cc2cccc(NC(=O)c3cccc(Oc4ccccc4)c3)c2)S(=O)(=O)N1CC | inactive | inactive
CCN1C(=O)N(C(Cc2ccccc2)C(=O)Nc2ccccc2NC(=O)OCC(C)C)S(=O)(=O)N1CC (stereo unspecified) | Active | inactive
CCN1CN(Cc2cn(CC(=O)c3cccs3)nn2)S(=O)(=O)N1CC | inactive | inactive
CCN1CN(Cc2cccc(NC(=O)NCCc3ccccc3)c2)S(=O)(=O)N1CC | inactive | inactive
CCN1CN(Cc2cccc(NC(=O)CCOC)c2)S(=O)(=O)N1CC | inactive | inactive
CCN1CN(Cc2cn(CC(=O)c3ccccc3F)nn2)S(=O)(=O)N1CC | inactive | inactive
CCN1CN(Cc2cccc(NC(=O)c3cccc(OC)c3)c2)S(=O)(=O)N1CC | inactive | inactive
